Laboratory results published in paper PMC11364305 (Annals of African Medicine, 2024).
Converted amounts (≈) assume the structure as drawn. “Also recorded” adds a separate entry of the source. Read-outs that look alike come from different tables or passages of the source.

What was measured:
C. neoformans MTCC4424 [1] = assay: Checkerboard microtiter test with fluconazole, MTCC4424; type: cell-based, Cryptococcus neoformans; settings: for MIC: Cryptococcus neoformans, MTCC4424, 48 h, read-out: MIC of agent alone
[2] = system: CN and CN MTCC4424 strains; assay: Checkerboard test, text statements for both test strains; type: cell-based, Cryptococcus neoformans; settings: for Interaction with fluconazole: checkerboard, CN and CN MTCC4424
C. neoformans CN = assay: Checkerboard microtiter test with fluconazole, CN; type: cell-based, Cryptococcus neoformans; settings: for MIC: Cryptococcus neoformans, 48 h, read-out: MIC of agent alone; for Lowering of own MIC: in combination with fluconazole, against CN
[3] = system: Cryptococcus neoformans test strains (CN and CN MTCC4424); assay: Disc diffusion, text statements for both test strains; type: cell-based; settings: oils/compounds, against the test strains
In short: (§1)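 Per CLSI M44-A2, modified. Strains were kept on SDA slants at 4°C and subcultured in SDB before use. 100 µl of cell suspension (1.5 × 10^8 cfu/ml) was spread on SDA. Plates got antifungal drug discs (10–20 µg/disc) or 8 mm paper discs soaked with 10 µl of oil or test compound, then incubated at 37°C for 48 h. Inhibition-zone diameter (mm) was recorded in triplicate as mean ± SD.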

[4] = system: C. neoformans (clinical isolate CN); assay: Broth microdilution MIC/MFC, clinical isolate CN; type: cell-based; settings: Cryptococcus neoformans
C. neoformans MTCC4424 [5] = assay: Broth microdilution MIC/MFC, MTCC4424; type: cell-based; settings: Cryptococcus neoformans; for MFC: MTCC4424
C. neoformans MTCC4424 [6] = assay: Disc diffusion assay, MTCC4424; type: cell-based, Cryptococcus neoformans; settings: 37°C, 48 h, mean±SD; for Diameter of zone of inhibition: 10 μL of essential oil or active compound per disc
In short: as §1

[7] = system: C. neoformans (clinical isolate CN); assay: Disc diffusion assay, clinical isolate CN; type: cell-based, Cryptococcus neoformans; settings: 37°C, 48 h, mean±SD; for Diameter of zone of inhibition: 10 μL of essential oil or active compound per disc
In short: as §1

Cytotoxicity = type: cell-based; settings: red blood cell suspension (4% RBC from defibrinated blood), pH 7
[8] = system: Cryptococcus neoformans test strains (CN and CN MTCC4424); assay: Broth microdilution, text statements for both test strains; type: cell-based
red blood cell (RBC) = assay: Cytotoxicity; type: cell-based; settings: 0.1% (v/v) Triton X-100
[9] = CD-FLC combination (cinnamaldehyde + fluconazole)
[10] = Cryptococcus neoformans, MTCC4424, read-out: MIC, oils/compounds, against the test strains
[11] = oils/compounds, against the test strains
[12] = EL-FLC combination (eugenol + fluconazole)

Row | Compound | MIC (C. neoformans MTCC4424 [1]) | Reduction of MICs in combination with fluconazole [2] | MIC (C. neoformans CN) | MIC ([4]; 24 h) | MIC (C. neoformans MTCC4424 [5]; MTCC4424, 24 h) | MIC [8, 10] | MIC [8, 11] | Interaction with fluconazole [2] | zone of inhibition [3] | Diameter of zone of inhibition (C. neoformans MTCC4424 [6]) | Diameter of zone of inhibition [7] | hemolysis at 2 h, 25 μg/mL (Cytotoxicity) | hemolysis at 2 h, 50 μg/mL (Cytotoxicity) | hemolysis at 2 h, 100 μg/mL (Cytotoxicity) | hemolysis at 2 h, 200 μg/mL (Cytotoxicity) | hemolysis at 2 h, 400 μg/mL (Cytotoxicity) | hemolysis at 2 h, 800 μg/mL (Cytotoxicity) | hemolysis at 2 h, 1600 μg/mL (Cytotoxicity) | hemolysis at 2 h, 3200 μg/mL (Cytotoxicity) | MFC [4] | further results
1 | O=C/C=C/c1ccccc1 [CD, Cinnamaldehyde] | 100 µg/mL | up to 32 fold | 100 µg/mL | 100 µg/mL (≈ 757 µM) | 100 µg/mL (≈ 757 µM) | 100 µg/mL (≈ 757 µM) | 100 to 200 µg/mL | synergistic interaction | > 15 mm | 45.66±2.49 mm | 48.33±3.39 mm | 1.84 ± 0.19% | 2.87 ± 0.07% | 3.39 ± 0.12% | 3.96 ± 0.05% | 4.4 ± 0.17% | 5.06 ± 0.2% | 6.22 ± 0.19% | 18.1 ± 0.4% | – | MIC of agent in combination (C. neoformans MTCC4424 [1]; [9]): 12.50 µg/mL; MIC of agent in combination (C. neoformans CN; [9]): 12.50 µg/mL; Lowering of own MIC (C. neoformans CN): 8 folds
2 | CC(C)=CCC/C(C)=C/CO [GR, Geraniol] | – | up to 8 fold | – | 400 µg/mL (≈ 2590 µM) | 800 µg/mL (≈ 5190 µM) | 400 to 1600 µg/mL (≈ 2590 to 10400 µM) | 400 to 1600 µg/mL | synergy | > 15 mm | 19.33±1.24 mm | 19.33±1.24 mm | 1.33 ± 0.17% | 2.16 ± 0.25% | 2.31 ± 0.26% | 2.87 ± 0.23% | 3.36 ± 0.18% | 3.85 ± 0.11% | 4.74 ± 0.34% | 14.3 ± 0.23% | – | –
3 | CC(C)=CCCC(C)=CC=O (mixture of isomers) [CT, Citral] | – | up to 8 fold | – | 800 µg/mL | 1600 µg/mL | 400 to 1600 µg/mL | 400 to 1600 µg/mL | less synergistic; also recorded: synergy | > 15 mm | 22.66±1.24 mm | 25.33±2.05 mm | 1.78 ± 0.16% | 2.86 ± 0.15% | 3.8 ± 0.18% | 4.29 ± 0.12% | 4.51 ± 0.13% | 5.98 ± 0.21% | 6.96 ± 0.1% | 17.6 ± 1.04% | – | –
4 | CC(=O)N1CCN(c2ccc(OCC3COC(Cn4ccnc4)(c4ccc(Cl)cc4Cl)O3)cc2)CC1 (stereo not drawn) [KTC, Ketoconazole] | – | – | – | – | – | – | – | – | – | – | – | – | – | – | – | – | – | – | – | 0.5 µg/mL (≈ 0.941 µM) | MIC ([4]; 48 h): 0.25 µg/mL (≈ 0.47 µM); MFC (C. neoformans MTCC4424 [5]): 128 µg/mL (≈ 241 µM); MIC (C. neoformans MTCC4424 [5]; MTCC4424, 48 h): 64 µg/mL (≈ 120 µM); Diameter of the zone of inhibition ([7]; antifungal drugs 10 μg/disc): 19.33±1.24 mm
5 | Triton X-100 [reference compound] | – | – | – | – | – | – | – | – | – | – | – | – | – | – | – | – | – | – | – | – | hemolysis (positive control) (red blood cell (RBC)): 100%
6 | CCC(C)n1ncn(-c2ccc(N3CCN(c4ccc(OCC5COC(Cn6cncn6)(c6ccc(Cl)cc6Cl)O5)cc4)CC3)cc2)c1=O (stereo not drawn) [ITC, Itraconazole] | – | – | – | – | – | – | – | – | – | – | – | – | – | – | – | – | – | – | – | 128 µg/mL (≈ 181 µM) | MIC ([4]; 48 h): 64 µg/mL (≈ 90.7 µM); MFC (C. neoformans MTCC4424 [5]): 256 µg/mL (≈ 363 µM); MIC (C. neoformans MTCC4424 [5]; MTCC4424, 48 h): 128 µg/mL (≈ 181 µM); MIC range (resistance to azoles) ([8]; antifungal drugs, both test strains): 64 to 256 µg/mL

Further lines, with some results ahead:

Row | MIC (C. neoformans MTCC4424 [1]) | Reduction of MICs in combination with fluconazole [2] | MIC (C. neoformans CN) | MIC ([4]; 24 h) | MIC (C. neoformans MTCC4424 [5]; MTCC4424, 24 h) | MIC [8, 10] | MIC [8, 11] | Compound | Interaction with fluconazole [2] | zone of inhibition [3] | Diameter of zone of inhibition (C. neoformans MTCC4424 [6]) | Diameter of zone of inhibition [7] | hemolysis at 2 h, 25 μg/mL (Cytotoxicity) | hemolysis at 2 h, 50 μg/mL (Cytotoxicity) | hemolysis at 2 h, 100 μg/mL (Cytotoxicity) | hemolysis at 2 h, 200 μg/mL (Cytotoxicity) | hemolysis at 2 h, 400 μg/mL (Cytotoxicity) | hemolysis at 2 h, 800 μg/mL (Cytotoxicity) | hemolysis at 2 h, 1600 μg/mL (Cytotoxicity) | hemolysis at 2 h, 3200 μg/mL (Cytotoxicity) | MFC [4] | further results
7 | 200 µg/mL | up to 32 fold | 200 µg/mL | 200 µg/mL (≈ 1220 µM) | 200 µg/mL (≈ 1220 µM) | 200 µg/mL (≈ 1220 µM) | 100 to 200 µg/mL | C=CCc1ccc(O)c(OC)c1 [EL, Eugenol] | synergistic interaction | > 15 mm | 40.33±1.69 mm | 22.66±1.24 mm | 1.65 ± 0.14% | 1.98 ± 0.09% | 3.02 ± 0.08% | 3.72 ± 0.16% | 4.26 ± 0.16% | 4.78 ± 0.25% | 5.6 ± 0.63% | 19 ± 0.3% | – | MIC of agent in combination (C. neoformans MTCC4424 [1]; [12]): 12.50 µg/mL; MIC of agent in combination (C. neoformans CN; [12]): 12.50 µg/mL; FICI (C. neoformans CN; combination with fluconazole): 0.187; Lowering of own MIC (C. neoformans CN): 8 folds
8 | 8 µg/mL | up to 32 fold | 128 µg/mL | – | – | – | – | OC(Cn1cncn1)(Cn1cncn1)c1ccc(F)cc1F [FLC, Fluconazole, reference compound] | – | – | – | – | – | – | – | – | – | – | – | – | 256 µg/mL (≈ 836 µM) | MIC of agent in combination (C. neoformans MTCC4424 [1]; [9]): 1 µg/mL; MIC of agent in combination (C. neoformans MTCC4424 [1]; [12]): 1 µg/mL; MIC of agent in combination (C. neoformans CN; [9]): 8 µg/mL; MIC of agent in combination (C. neoformans CN; [12]): 8 µg/mL; MIC ([4]; 48 h): 128 µg/mL (≈ 418 µM); MFC (C. neoformans MTCC4424 [5]): 32 µg/mL (≈ 104 µM); MIC (C. neoformans MTCC4424 [5]; MTCC4424, 48 h): 8 µg/mL (≈ 26.1 µM); Diameter of the zone of inhibition (C. neoformans MTCC4424 [6]; antifungal drugs 10 μg/disc): 14.33±1.24 mm
